Results collected from several papers.
Lines come from different studies, so protocols differ.
Target: Calcium/calmodulin-dependent protein kinase type II subunit alpha (CAMK2A, Homo sapiens, UniProt Q9UQM7)

CN(CCCC(F)(F)F)c1nccc(-c2cnn3ncccc23)n1 has a remaining binding of 91% (binding; 1 µM).
CCN1CCN(Cc2ccc(C(=O)Nc3ccc(C)c(Oc4ccc5c(c4)CC(=O)N5)c3)cc2C(F)(F)F)CC1 gave a remaining binding of 100% (binding, competition with immobilised ligand; 1 µM).
NS(=O)(=O)c1cc(NC(=O)Cc2ccccc2)ccc1Oc1cccc(Cl)c1 gave a remaining binding of 96% (cell-free assay, competition with immobilised ligand; 1 µM).
The remaining binding of COc1cnc(Nc2cccc(S(N)(=O)=O)c2)nc1N1CCN(c2ccccc2)C(=O)C1 is reported as 100% (binding, competition with immobilised ligand; 1 µM).
O=C(Nc1cnc(Oc2ccc(F)cc2)nc1)N1CCc2ncccc2[C@@H]1c1ccc(F)cc1 has a remaining binding of 92% (cell-free assay, competition with immobilised ligand; 1 µM).
Nc1ncc2c(n1)-c1c([nH]c3ccc(C#CC4CC4)cc13)CCCC2 gave a remaining binding of 100% (binding, competition with immobilised ligand; 1 µM).
The remaining binding of CN(C)c1ncc(F)c(-c2cnn3ncccc23)n1 is reported as 63% (binding; 1 µM).
With CC(=O)C1=C(C)N(c2cccc(C(F)(F)F)c2)C(=O)N[C@@H]1c1ccc(C#N)nc1 the remaining binding was 92.5% (cell-free assay, competition with immobilised ligand; 1 µM).
CC1CCCN1c1nccc(-c2cnn3ncccc23)n1 (stereo not shown) has a remaining binding of 90% (binding; 1 µM).
The remaining binding of FC(F)(F)c1ccc2c(c1)nc(-c1cccnc1)n2C1CC1 is reported as 88% (cell-free assay, competition with immobilised ligand; 1 µM).
For Cc1cnc(Nc2ccc(C(=O)N3CCC(N4CCCC4)CC3)cc2)nc1-c1cc2ccccc2s1, the remaining binding was 58% (binding, competition with immobilised ligand; 1 µM).
The remaining binding of c1cncc(-c2cccc(Nc3nccc(NC4CCCCC4)n3)c2)c1 is reported as 84% (binding, competition with immobilised ligand; 10 µM).
For C[C@@H]1CCN(c2nccc(-c3cnn4ncccc34)n2)C1, the remaining binding was 80% (binding; 1 µM).
For O=C(NCC1CCOCC1)c1n[nH]cc1NC(=O)c1c(F)cccc1F, the remaining binding was 94% (binding, competition with immobilised ligand; 1 µM).
COc1cnc(Nc2cccc(S(N)(=O)=O)c2)nc1N1CCN(c2ccccc2)CC1 has a remaining binding of 87% (binding, competition with immobilised ligand; 1 µM).
F[C@@H]1CCN(c2nccc(-c3cnn4ncccc34)n2)C1 has a remaining binding of 100% (binding; 1 µM).
The remaining binding of O=c1nc(-c2ccccn2)sc2ccccc12 is reported as 100% (cell-free assay, competition with immobilised ligand; 1 µM).
O=C(c1ccc(Nc2ncc(Cl)c(-c3ccc(Cl)s3)n2)cc1)N1CCC(N2CCCC2)CC1 gave a remaining binding of 82% (binding, competition with immobilised ligand; 1 µM).
For CN(c1nccc(-c2cnn3ncccc23)n1)C1CC1, the remaining binding was 93% (binding; 1 µM).
O=C(c1ccc(Nc2ncc(Cl)c(-c3cc4ccccc4s3)n2)cc1)N1CCC(N2CCCC2)CC1 has a remaining binding of 75% (binding, competition with immobilised ligand; 1 µM).
COc1ccc2c(c1)O[C@H](c1ccc(OC)c(OC)c1)C[C@@H]2NC(=O)C1(c2ccc3c(c2)OC(F)(F)O3)CC1 gave a remaining binding of 100% (cell-free assay, competition with immobilised ligand; 1 µM).
N[C@@H]1CCN(c2nccc(-c3cnn4ncccc34)n2)C1 gave a remaining binding of 100% (binding; 1 µM).
